Activity calls are given as the source filed them. The calls are words filed in the database; no cut-off is given here.
Experiments:
Mus musculus [1] = test: Anticonvulsant activity in CF1 albino mouse assessed as protection against subcutaneous pentylenetetrazole-induced seizures at 300 mg/kg, ip after 4 hrs; assay type: functional, organism-based; parameters: dose 300 mg/kg
Method in brief: (§1)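 Male CF-1 mice; compounds suspended in 0.5% methylcellulose/water and injected ip at 30, 100 and 300 mg/kg. MES, scPTZ (pentylenetetrazole 85 mg/kg sc at the test time) and rotarod neurotoxicity were scored at 0.5 and 4 h. Value is the lowest dose active or toxic in half or more of the animals; signs such as ataxia or tremor were recorded.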

Rattus norvegicus [2] = test: Anticonvulsant activity in Sprague-Dawley rat assessed as protection against subcutaneous pentylenetetrazole-induced seizures at 50 mg/kg po after 0.25 hrs; assay type: functional, organism-based; parameters: dose 50 mg/kg
Method in brief: (§2)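 Oral fixed dose of 50 mg/kg in male Sprague–Dawley rats (0.5% methylcellulose/water suspension), four rats per group. Pentylenetetrazole 70 mg/kg given sc at each test time (0.25, 0.5, 1, 2, 4 h); protection from clonic seizures counted per four rats, with motor impairment studied in parallel.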

Rattus norvegicus [3] = test: Anticonvulsant activity in Sprague-Dawley rat assessed as protection against maximal electroshock-induced seizures at 30 mg/kg po after 1 hr; assay type: functional
Method in brief: (§3)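 Male Sprague–Dawley rats, four per group, given 30 mg/kg orally as a 0.5% methylcellulose/water suspension. MES protection scored at 0.25, 0.5, 1, 2 and 4 h after dosing, motor impairment checked in parallel; data are the number of the four rats protected.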

Rattus norvegicus [4] = test: Anticonvulsant activity in Sprague-Dawley rat assessed as protection against subcutaneous pentylenetetrazole-induced seizures at 50 mg/kg po after 2 hrs; assay type: functional; method in brief: as §2
Mus musculus [5] = test: Neurotoxicity in CF1 albino mouse at 300 mg/kg, ip after 4 hrs by rotarod test; assay type: toxicity, organism-based; parameters: dose 300 mg/kg, route intraperitoneal; details: in vivo; method in brief: as §1
Rattus norvegicus [6] = test: Anticonvulsant activity in Sprague-Dawley rat assessed as protection against maximal electroshock-induced seizures at 30 mg/kg po after 4 hrs; assay type: functional; method in brief: as §3
Rattus norvegicus [7] = test: Anticonvulsant activity in Sprague-Dawley rat assessed as protection against maximal electroshock-induced seizures at 30 mg/kg po after 0.5 hrs; assay type: functional; method in brief: as §3
Rattus norvegicus [8] = test: Anticonvulsant activity in Sprague-Dawley rat assessed as protection against subcutaneous pentylenetetrazole-induced seizures at 50 mg/kg po after 0.5 hrs; assay type: functional; method in brief: as §2
Mus musculus [9] = test: Neurotoxicity in CF1 albino mouse assessed as unable to grasp rotarod at 300 mg/kg, ip after 4 hrs by rotarod test; assay type: toxicity, organism-based; parameters: dose 300 mg/kg, route intraperitoneal; details: in vivo; method in brief: as §1
Rattus norvegicus [10] = test: Anticonvulsant activity in Sprague-Dawley rat assessed as protection against maximal electroshock-induced seizures at 30 mg/kg po after 2 hrs; assay type: functional; method in brief: as §3
Mus musculus [11] = test: Anticonvulsant activity in ip dosed CF1 albino mouse assessed as dose required to protect against maximal electroshock-induced seizures after 0.5 hrs; assay type: functional; method in brief: as §1
Rattus norvegicus [12] = test: Anticonvulsant activity in Sprague-Dawley rat assessed as protection against subcutaneous pentylenetetrazole-induced seizures at 50 mg/kg po after 4 hrs; assay type: functional; method in brief: as §2
Rattus norvegicus [13] = test: Anticonvulsant activity in po dosed Sprague-Dawley rat assessed as protection against maximal electroshock-induced seizures; assay type: functional
Method in brief: (§4)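 Male Sprague–Dawley rats dosed orally (0.5% methylcellulose/water suspension), groups of eight, tested at the previously estimated time of peak effect. Doses varied until at least three points lay in the 10–90% range of protection (MES, scPTZ) or minimal rotarod neurotoxicity. ED50/TD50 with 95% confidence intervals came from regression; PI = TD50/ED50.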

Rattus norvegicus [14] = test: Anticonvulsant activity in po dosed Sprague-Dawley rat assessed as protection against subcutaneous pentylenetetrazole-induced seizures; assay type: functional; method in brief: as §4
Mus musculus [15] = test: Anticonvulsant activity in ip dosed CF1 albino mouse assessed as dose required to protect against maximal electroshock-induced seizures after 4 hrs; assay type: functional; method in brief: as §1
Mus musculus [16] = test: Anticonvulsant activity in ip dosed CF1 albino mouse assessed as dose required to protect against subcutaneous pentylenetetrazole-induced seizures after 0.5 hrs; assay type: functional; method in brief: as §1
[17] = Neurotoxicity in po dosed Sprague-Dawley rat by rotarod test; assay type: toxicity, organism-based; details: in vivo; method in brief: as §4
Rattus norvegicus [18] = test: Anticonvulsant activity in po dosed Sprague-Dawley rat assessed as time required to peak protection against seizures; assay type: functional
Rattus norvegicus [19] = test: Anticonvulsant activity in Sprague-Dawley rat assessed as protection against maximal electroshock-induced seizures at 30 mg/kg po after 0.25 hrs; assay type: functional; method in brief: as §3
Rattus norvegicus [20] = test: Anticonvulsant activity in Sprague-Dawley rat assessed as protection against subcutaneous pentylenetetrazole-induced seizures at 50 mg/kg po after 1 hr; assay type: functional; method in brief: as §2
Mus musculus [21] = test: Neurotoxicity in CF1 albino mouse assessed as unable to grasp rotarod at 100 mg/kg, ip after 4 hrs by rotarod test; assay type: toxicity, organism-based; parameters: dose 100 mg/kg, route intraperitoneal; details: in vivo; method in brief: as §1
Mus musculus [22] = test: Anticonvulsant activity in ip dosed CF1 albino mouse assessed as dose required to protect against subcutaneous pentylenetetrazole-induced seizures after 4 hrs; assay type: functional; method in brief: as §1
Rattus norvegicus [23] = species on record: Rattus norvegicus; test: Protection index, ratio of TD50 for Sprague-Dawley rat by rotarod test to ED50 for Sprague-Dawley rat by maximal electroshock test; assay type: functional; method in brief: as §4
Mus musculus [24] = test: Neurotoxicity in CF1 albino mouse assessed as tremors at 300 mg/kg, ip after 4 hrs by rotarod test; assay type: toxicity, organism-based; parameters: dose 300 mg/kg, route intraperitoneal; details: in vivo; method in brief: as §1
Mus musculus [25] = test: Anticonvulsant activity in CF1 albino mouse assessed as protection against subcutaneous pentylenetetrazole-induced seizures at 300 mg/kg, ip after 0.5 hrs; assay type: functional, organism-based; parameters: dose 300 mg/kg; method in brief: as §1
Mus musculus [26] = test: Neurotoxicity in CF1 albino mouse assessed as ataxia at 300 mg/kg, ip after 4 hrs by rotarod test; assay type: toxicity, organism-based; parameters: dose 300 mg/kg, route intraperitoneal; details: in vivo; method in brief: as §1
Mus musculus [27] = test: Neurotoxicity in CF1 albino mouse assessed as muscle spasms at 300 mg/kg, ip after 4 hrs by rotarod test; assay type: toxicity, organism-based, Muscle tissue; parameters: dose 300 mg/kg, route intraperitoneal; details: in vivo; method in brief: as §1
Mus musculus [28] = test: Anticonvulsant activity in CF1 albino mouse assessed as protection against maximal electroshock-induced seizures at 300 mg/kg, ip after 0.5 hrs; assay type: functional, organism-based; parameters: dose 300 mg/kg; method in brief: as §1

Row | SMILES | Activity (Mus musculus [1]) | Activity (Rattus norvegicus [3]) [%] | Activity (Mus musculus [5]) | Activity (Rattus norvegicus [6]) [%] | Activity (Rattus norvegicus [7]) [%] | Activity (Rattus norvegicus [10]) [%] | Activity (Mus musculus [11]) [mg/kg] | ED50 (Rattus norvegicus [13]) [mg/kg] | ED50 (Rattus norvegicus [14]) [mg/kg] | Activity (Mus musculus [15]) [mg/kg] | Activity (Mus musculus [16]) [mg/kg] | TD50 [17] [mg/kg] | Time (Rattus norvegicus [18]) [h] | Activity (Rattus norvegicus [19]) | also measured
1 | O=C1CC2(CCc3ccccc3C2)C(=O)N1CN1CCOCC1 (stereo not drawn) | inactive | 25 | Non-toxic | 50 | 25 | 25 | 100 | > 160 | > 150 | 300 | 100 | > 500 | 0.5 | 50% | Activity (Rattus norvegicus [2]): inactive; Activity (Rattus norvegicus [4]): 25%; Activity (Rattus norvegicus [8]): 25%; Activity (Mus musculus [9]): Non-toxic; Activity (Rattus norvegicus [12]): 25%; Activity (Rattus norvegicus [20]): 25%
2 | O=C1NC2(CCc3ccccc3C2)C(=O)N1CN1CCN(CCO)CC1 (stereo not drawn) |  | 50 | Non-toxic | 100 | 25 | 100 | 100 | 14.9 | > 250 | 300 | 100 | > 300 | 4 | inactive | Activity (Mus musculus [21]): Non-toxic; Activity (Mus musculus [22]): 300 mg/kg; PI (Rattus norvegicus [23]): >20.09
3 | O=C1NC2(CCc3ccccc3C2)C(=O)N1CN1CCN(c2ccccc2F)CC1 (stereo not drawn) | inactive |  |  |  |  |  |  |  |  | 100 |  |  |  |  | Activity (Mus musculus [24]): Non-toxic; Activity (Mus musculus [25]): inactive; Activity (Mus musculus [26]): Non-toxic; Activity (Mus musculus [27]): Non-toxic; Activity (Mus musculus [28]): inactive
